pKi: −log10 of the molar value.
Columns and labels:
[1] = molecular target: 5-hydroxytryptamine receptor 6 (Homo sapiens, UniProt P50406); assay: Binding affinity against human 5-hydroxytryptamine 6 receptor
Rattus norvegicus = species on record: Rattus norvegicus; assay: Blood: Brain distribution ratio is determined in rat; type: ADME, organism-based
Outline: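 Rats received iv infusion for 8 h, and the brain:blood ratio was taken at steady state.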

[2] = Plasma Clearance measured at steady-state following iv infusion at 0.6 mg/kg/h in rats; type: ADME, organism-based; parameters: route intravenous; conditions: rat, 0.6 mg/kg/h infusion
[3] = molecular target: 5-hydroxytryptamine receptor 1B (Homo sapiens, UniProt P28222); assay: Compound was evaluated for binding affinity against human cloned 5-hydroxytryptamine 1B receptor in CHO cells using [3H]5-HT as the radioligand; type: cell-based
Outline: (§1)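 Radioligand binding to human cloned receptors: 5-HT1A in HEK 293 cells with [3H]-8-OH-DPAT; 5-HT1B and 5-HT1E in CHO cells with [3H]-5-HT; 5-HT2B in HEK 293 cells with [3H]-5-HT; D2 and D3 in CHO cells with [125I]-iodosulpride. Values are the mean of at least two determinations, each within 0.2 log unit of the mean.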

[4] = molecular target: 5-hydroxytryptamine receptor 1D (Homo sapiens, UniProt P28221); assay: Compound was evaluated for binding affinity against human cloned 5-hydroxytryptamine 1D receptor in CHO cells using [3H]5-HT as the radioligand; type: cell-based
[5] = molecular target: 5-hydroxytryptamine receptor 1E (Homo sapiens, UniProt P28566); assay: Compound was evaluated for binding affinity against human cloned 5-hydroxytryptamine 1E receptor in CHO cells using [3H]5-HT as the radioligand; type: cell-based; outline: as §1
[6] = molecular target: 5-hydroxytryptamine receptor 2A (Homo sapiens, UniProt P28223); assay: Compound was evaluated for binding affinity against human cloned 5-hydroxytryptamine 2A receptor in HEK 293 cells using [3H]ketanserin as the radioligand; type: cell-based, HEK293
[7] = molecular target: T1, 5-hydroxytryptamine receptor 1F (Homo sapiens, UniProt P30939); assay: Compound was evaluated for binding affinity against human cloned 5-hydroxytryptamine 1F receptor in CHO cells using [3H]-5-HT as the radioligand; type: cell-based
T1 sequence (P30939 whole entry): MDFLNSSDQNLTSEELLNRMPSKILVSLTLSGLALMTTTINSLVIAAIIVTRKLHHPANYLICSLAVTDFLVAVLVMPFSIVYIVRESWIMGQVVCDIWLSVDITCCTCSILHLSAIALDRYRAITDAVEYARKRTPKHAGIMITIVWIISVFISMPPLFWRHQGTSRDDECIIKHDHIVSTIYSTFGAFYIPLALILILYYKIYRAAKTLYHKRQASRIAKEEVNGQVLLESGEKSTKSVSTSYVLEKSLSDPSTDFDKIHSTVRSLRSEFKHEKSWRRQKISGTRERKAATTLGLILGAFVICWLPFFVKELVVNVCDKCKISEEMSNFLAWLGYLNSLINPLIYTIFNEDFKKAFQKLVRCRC

[8] = molecular target: T2, 5-hydroxytryptamine receptor 2C (Homo sapiens, UniProt P28335); assay: Compound was evaluated for binding affinity against human cloned 5-hydroxytryptamine 2C receptor in HEK 293 cells using [3H]mesulergine as the radioligand; type: cell-based, HEK293
T2 sequence (P28335 whole entry): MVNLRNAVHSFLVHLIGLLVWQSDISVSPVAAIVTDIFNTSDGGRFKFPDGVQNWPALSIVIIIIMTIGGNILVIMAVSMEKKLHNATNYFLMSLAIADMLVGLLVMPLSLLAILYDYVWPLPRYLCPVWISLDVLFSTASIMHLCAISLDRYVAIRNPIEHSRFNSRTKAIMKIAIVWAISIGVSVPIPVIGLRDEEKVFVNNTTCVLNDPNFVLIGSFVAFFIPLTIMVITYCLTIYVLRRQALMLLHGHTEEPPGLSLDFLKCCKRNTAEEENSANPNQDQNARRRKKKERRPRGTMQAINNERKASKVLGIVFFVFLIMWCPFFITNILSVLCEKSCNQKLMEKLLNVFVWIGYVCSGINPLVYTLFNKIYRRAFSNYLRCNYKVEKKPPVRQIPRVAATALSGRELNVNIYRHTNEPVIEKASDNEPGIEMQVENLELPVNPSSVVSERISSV

[9] = molecular target: 5-hydroxytryptamine receptor 2B (Homo sapiens, UniProt P41595); assay: Compound was evaluated for binding affinity against human cloned 5-HT2B receptor in HEK 293 cells using [3H]5-HT as the radioligand; type: cell-based, HEK293; outline: as §1
[10] = molecular target: 5-hydroxytryptamine receptor 4 (Homo sapiens, UniProt Q13639); assay: Compound was evaluated for the binding affinity against human cloned 5-hydroxytryptamine 4 receptor in HeLa cells using [3H]-LSD as the radioligand; type: cell-based
[11] = Bioavailability in rat (dose 3 mg/kg in 1% methylcellulose ); type: ADME, organism-based; conditions: in vivo
Outline: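 Oral suspension dose of 3 mg/kg in 1% methylcellulose (v/v) aq to rats (n=3). Blood levels were measured by LC/MS/MS to derive AUC/dose and bioavailability.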

[12] = molecular target: T3, Alpha-1B adrenergic receptor (Homo sapiens, UniProt P35368); assay: Compound was evaluated for binding affinity against Alpha-1B adrenergic receptor
T3 sequence (P35368 whole entry): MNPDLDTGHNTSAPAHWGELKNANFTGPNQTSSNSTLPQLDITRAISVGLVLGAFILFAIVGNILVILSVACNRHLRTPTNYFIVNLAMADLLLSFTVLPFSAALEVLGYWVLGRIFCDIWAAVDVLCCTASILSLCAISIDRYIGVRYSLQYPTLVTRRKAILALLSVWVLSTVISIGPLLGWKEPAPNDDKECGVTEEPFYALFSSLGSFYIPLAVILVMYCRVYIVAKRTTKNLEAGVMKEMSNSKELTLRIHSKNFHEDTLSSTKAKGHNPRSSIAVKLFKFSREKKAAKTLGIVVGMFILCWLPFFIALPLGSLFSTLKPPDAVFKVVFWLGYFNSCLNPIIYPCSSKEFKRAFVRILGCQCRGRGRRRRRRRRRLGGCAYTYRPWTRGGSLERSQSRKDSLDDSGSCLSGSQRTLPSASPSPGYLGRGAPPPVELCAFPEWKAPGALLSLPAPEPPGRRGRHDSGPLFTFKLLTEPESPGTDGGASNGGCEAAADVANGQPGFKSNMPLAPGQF

D(3) dopamine receptor = D(3) dopamine receptor (Homo sapiens, UniProt P35462); assay: Compound was evaluated for binding affinity against Dopamine receptor D3 in CHO cells using [125I]iodosulpiride as the radioligand; type: cell-based; outline: as §1
D(2) dopamine receptor = D(2) dopamine receptor (Homo sapiens, UniProt P14416); assay: Compound was evaluated for binding affinity against Dopamine receptor D2 in CHO cells using [125I]iodosulpiride as the radioligand; type: cell-based; outline: as §1
[13] = molecular target: T4, 5-hydroxytryptamine receptor 1A (Homo sapiens, UniProt P08908); assay: Compound was evaluated for binding affinity against human cloned 5-hydroxytryptamine 1A receptor in HEK 293 cells using [3H]8-OH-DPAT as the radioligand; type: cell-based, HEK293; outline: as §1
T4 sequence (P08908 whole entry): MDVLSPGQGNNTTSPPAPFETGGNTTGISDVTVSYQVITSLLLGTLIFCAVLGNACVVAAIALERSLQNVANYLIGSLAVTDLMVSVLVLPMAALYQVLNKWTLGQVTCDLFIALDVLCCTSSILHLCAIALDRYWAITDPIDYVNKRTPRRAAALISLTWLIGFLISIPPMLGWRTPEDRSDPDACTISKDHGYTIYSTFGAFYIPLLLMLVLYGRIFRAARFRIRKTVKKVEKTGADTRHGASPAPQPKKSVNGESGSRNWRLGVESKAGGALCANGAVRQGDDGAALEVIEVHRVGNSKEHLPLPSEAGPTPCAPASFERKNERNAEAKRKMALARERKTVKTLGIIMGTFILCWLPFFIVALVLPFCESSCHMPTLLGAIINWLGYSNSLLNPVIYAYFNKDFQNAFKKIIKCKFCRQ

[14] = molecular target: 5-hydroxytryptamine receptor 7 (Homo sapiens, UniProt P34969); assay: Compound was evaluated for binding affinity against human cloned 5-hydroxytryptamine 7 receptor in HEK 293 cells using [3H]5-CT as the radioligand (n=3); type: cell-based, HEK293
[15] = Bioavailability in rat (dose 10 mg/kg in 10% Encapsin and 2% DMSO p.o.); conditions: in vivo, po

Sequence of 5-hydroxytryptamine receptor 6 (P50406 whole entry): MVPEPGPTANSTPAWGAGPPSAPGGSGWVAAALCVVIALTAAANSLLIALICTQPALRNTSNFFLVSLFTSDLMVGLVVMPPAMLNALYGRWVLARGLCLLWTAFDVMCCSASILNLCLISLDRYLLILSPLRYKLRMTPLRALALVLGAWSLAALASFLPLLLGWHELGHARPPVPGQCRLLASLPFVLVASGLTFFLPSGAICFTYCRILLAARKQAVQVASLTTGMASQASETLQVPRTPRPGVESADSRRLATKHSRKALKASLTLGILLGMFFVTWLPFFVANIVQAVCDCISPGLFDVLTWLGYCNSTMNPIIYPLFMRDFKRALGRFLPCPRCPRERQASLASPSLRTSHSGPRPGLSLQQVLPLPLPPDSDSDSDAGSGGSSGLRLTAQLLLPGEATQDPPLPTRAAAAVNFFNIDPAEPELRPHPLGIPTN
Sequence of 5-hydroxytryptamine receptor 1B (P28222 whole entry): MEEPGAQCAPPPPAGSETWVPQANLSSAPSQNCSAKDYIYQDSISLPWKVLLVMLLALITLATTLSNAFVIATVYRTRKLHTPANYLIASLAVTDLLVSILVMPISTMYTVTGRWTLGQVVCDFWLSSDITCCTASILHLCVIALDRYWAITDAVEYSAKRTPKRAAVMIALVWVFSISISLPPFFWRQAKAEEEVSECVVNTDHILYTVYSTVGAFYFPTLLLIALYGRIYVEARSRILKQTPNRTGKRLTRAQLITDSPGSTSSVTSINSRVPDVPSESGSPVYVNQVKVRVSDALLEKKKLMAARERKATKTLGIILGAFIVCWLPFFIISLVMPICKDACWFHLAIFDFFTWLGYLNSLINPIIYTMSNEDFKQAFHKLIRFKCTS
Sequence of 5-hydroxytryptamine receptor 4 (Q13639 whole entry): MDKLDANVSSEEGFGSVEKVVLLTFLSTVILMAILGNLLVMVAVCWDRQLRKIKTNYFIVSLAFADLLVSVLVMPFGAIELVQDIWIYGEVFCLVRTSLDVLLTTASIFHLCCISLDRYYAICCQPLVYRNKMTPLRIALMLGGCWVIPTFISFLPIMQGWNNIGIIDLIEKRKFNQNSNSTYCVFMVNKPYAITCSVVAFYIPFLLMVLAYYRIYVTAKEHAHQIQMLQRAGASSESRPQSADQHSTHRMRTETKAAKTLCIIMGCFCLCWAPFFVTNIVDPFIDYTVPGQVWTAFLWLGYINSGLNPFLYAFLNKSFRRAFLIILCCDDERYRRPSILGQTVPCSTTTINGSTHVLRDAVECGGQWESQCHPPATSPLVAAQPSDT
Sequence of 5-hydroxytryptamine receptor 2A (P28223 whole entry): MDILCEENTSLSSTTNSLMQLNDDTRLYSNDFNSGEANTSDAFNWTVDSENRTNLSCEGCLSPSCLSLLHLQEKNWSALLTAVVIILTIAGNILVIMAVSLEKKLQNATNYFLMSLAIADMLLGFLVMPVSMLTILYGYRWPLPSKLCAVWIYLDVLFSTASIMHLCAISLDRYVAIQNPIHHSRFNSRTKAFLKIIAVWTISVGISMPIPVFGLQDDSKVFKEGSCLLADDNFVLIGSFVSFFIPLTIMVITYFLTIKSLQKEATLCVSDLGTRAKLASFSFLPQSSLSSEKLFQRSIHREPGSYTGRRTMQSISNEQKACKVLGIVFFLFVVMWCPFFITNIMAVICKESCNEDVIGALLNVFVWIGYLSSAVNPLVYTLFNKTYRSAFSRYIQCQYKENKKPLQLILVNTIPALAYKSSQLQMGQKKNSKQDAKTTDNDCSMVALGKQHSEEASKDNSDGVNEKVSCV
Sequence of D(2) dopamine receptor (P14416 whole entry): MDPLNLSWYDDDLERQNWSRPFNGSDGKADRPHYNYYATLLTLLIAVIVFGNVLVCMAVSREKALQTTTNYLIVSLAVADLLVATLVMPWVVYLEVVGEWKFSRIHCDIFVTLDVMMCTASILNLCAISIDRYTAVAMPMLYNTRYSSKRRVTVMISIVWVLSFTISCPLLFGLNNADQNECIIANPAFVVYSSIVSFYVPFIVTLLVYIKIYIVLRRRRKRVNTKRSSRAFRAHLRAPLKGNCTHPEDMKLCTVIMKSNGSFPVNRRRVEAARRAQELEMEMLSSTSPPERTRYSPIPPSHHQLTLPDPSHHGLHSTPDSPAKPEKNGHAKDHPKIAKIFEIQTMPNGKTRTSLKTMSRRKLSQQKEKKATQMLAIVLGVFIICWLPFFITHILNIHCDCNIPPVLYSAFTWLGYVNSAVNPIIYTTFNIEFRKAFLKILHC
Sequence of 5-hydroxytryptamine receptor 2B (P41595 whole entry): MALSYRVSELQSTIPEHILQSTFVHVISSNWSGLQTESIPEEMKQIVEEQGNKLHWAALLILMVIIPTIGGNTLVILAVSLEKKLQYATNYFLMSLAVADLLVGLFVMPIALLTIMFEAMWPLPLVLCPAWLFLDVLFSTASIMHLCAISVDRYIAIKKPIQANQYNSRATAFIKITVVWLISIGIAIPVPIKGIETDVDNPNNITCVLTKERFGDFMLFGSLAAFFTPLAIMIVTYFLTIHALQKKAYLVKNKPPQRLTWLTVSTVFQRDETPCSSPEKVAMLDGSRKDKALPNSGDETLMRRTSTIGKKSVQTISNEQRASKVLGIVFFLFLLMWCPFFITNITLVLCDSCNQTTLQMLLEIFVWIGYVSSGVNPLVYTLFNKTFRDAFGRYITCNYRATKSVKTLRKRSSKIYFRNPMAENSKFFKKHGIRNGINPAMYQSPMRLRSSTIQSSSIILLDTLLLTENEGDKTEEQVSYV
Sequence of 5-hydroxytryptamine receptor 1E (P28566 whole entry): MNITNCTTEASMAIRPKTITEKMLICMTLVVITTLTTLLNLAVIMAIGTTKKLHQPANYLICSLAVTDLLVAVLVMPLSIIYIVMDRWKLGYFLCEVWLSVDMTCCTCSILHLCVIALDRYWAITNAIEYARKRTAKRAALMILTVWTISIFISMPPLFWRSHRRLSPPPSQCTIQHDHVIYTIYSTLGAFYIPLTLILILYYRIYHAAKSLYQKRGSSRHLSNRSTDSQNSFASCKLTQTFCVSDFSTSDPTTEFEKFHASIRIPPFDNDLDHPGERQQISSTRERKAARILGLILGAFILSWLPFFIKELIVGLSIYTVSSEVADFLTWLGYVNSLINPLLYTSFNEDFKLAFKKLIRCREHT
Sequence of 5-hydroxytryptamine receptor 1D (P28221 whole entry): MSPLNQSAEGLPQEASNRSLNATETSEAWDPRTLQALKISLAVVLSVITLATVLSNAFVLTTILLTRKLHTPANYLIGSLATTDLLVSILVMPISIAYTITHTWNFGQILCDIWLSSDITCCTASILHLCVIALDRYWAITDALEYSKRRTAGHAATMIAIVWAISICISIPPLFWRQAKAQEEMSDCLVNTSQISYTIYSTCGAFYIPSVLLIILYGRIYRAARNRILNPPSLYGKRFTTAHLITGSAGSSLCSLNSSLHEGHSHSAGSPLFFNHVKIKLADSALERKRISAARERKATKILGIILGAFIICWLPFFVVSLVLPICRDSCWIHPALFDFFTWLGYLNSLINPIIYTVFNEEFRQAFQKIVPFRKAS
Sequence of D(3) dopamine receptor (P35462 whole entry): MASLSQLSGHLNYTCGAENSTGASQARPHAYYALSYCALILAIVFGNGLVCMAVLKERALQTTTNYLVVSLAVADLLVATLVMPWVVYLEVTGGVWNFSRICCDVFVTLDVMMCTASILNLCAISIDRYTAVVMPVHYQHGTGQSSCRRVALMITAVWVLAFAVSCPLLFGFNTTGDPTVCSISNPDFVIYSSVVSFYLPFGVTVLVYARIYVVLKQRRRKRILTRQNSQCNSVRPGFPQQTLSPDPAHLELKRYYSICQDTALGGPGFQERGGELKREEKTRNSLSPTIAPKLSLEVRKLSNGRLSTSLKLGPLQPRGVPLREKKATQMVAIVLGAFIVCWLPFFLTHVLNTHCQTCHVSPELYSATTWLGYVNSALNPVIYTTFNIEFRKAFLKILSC
Sequence of 5-hydroxytryptamine receptor 7 (P34969 whole entry): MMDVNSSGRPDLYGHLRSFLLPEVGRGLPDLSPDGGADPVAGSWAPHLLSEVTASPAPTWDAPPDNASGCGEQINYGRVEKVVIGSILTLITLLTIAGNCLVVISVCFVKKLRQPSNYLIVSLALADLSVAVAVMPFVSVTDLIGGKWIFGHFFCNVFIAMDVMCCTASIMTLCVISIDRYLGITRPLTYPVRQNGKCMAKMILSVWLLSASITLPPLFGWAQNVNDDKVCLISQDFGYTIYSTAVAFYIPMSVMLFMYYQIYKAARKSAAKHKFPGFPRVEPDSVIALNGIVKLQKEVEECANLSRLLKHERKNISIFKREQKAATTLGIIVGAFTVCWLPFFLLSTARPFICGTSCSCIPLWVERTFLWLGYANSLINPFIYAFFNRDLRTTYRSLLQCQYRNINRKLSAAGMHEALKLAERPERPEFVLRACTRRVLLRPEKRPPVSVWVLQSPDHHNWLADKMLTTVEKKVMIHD

Q: With `COc1cc(Cl)c(C)cc1NS(=O)(=O)c1ccc(OC)c(N2CCNCC2)c1` as the compound, how does the pKi [1] read?
A: Its pKi is 8.70.

Q: With `COc1ccc(S(=O)(=O)Nc2ccccc2Br)cc1N1CCNCC1` as the compound, how does the pKi [1] read?
A: The pKi was 8.80.

Q: What about the Distribution ratio (Rattus norvegicus) of the same compound?
A: The Distribution ratio was 0.24.

Q: What about the clearance [2] of the same compound?
A: The clearance was 60 mL/min/kg.

Q: Which clearance [2] does the source give for `COc1ccc(S(=O)(=O)N2CCc3c(Cl)ccc(Cl)c3C2)cc1N1CCNCC1` here?
A: Its clearance is 76 mL/min/kg.

Q: With `COc1ccc(S(=O)(=O)Nc2cc(Br)cc(Br)c2Br)cc1N1CCNCC1` as the compound, how does the pKi [1] read?
A: The pKi was 8.60.

Q: With `COc1ccc(S(=O)(=O)N2CCCc3cc(Br)ccc32)cc1N1CCNCC1` as the compound, how does the pKi [1] read?
A: Its pKi is 8.50.

Q: With `COc1ccc(S(=O)(=O)Nc2ccc(Cl)cc2C(F)(F)F)cc1N1CCNCC1` as the compound, how does the pKi [1] read?
A: Its pKi is 7.60.

Q: With `COc1ccc(S(=O)(=O)Nc2cc(I)ccc2C)cc1N1CCNCC1` as the compound, how does the pKi [1] read?
A: Its pKi is 9.10.

Q: With `COc1ccc(S(=O)(=O)Nc2cc(Cl)c(Cl)cc2Cl)cc1N1CCNCC1` as the compound, how does the pKi [1] read?
A: The pKi was 8.30.

Q: With `COc1ccc(S(=O)(=O)Nc2cc(Br)cc(F)c2Cl)cc1N1CCNCC1` as the compound, how does the pKi [1] read?
A: The pKi was 8.50.

Q: With `COc1ccc(S(=O)(=O)Nc2cc([N+](=O)[O-])ccc2C)cc1N1CCNCC1` as the compound, how does the pKi [1] read?
A: Its pKi is 7.70.

Q: With `COc1ccc(S(=O)(=O)Nc2cc(Br)cc(Br)c2F)cc1N1CCNCC1` as the compound, how does the pKi [1] read?
A: The pKi was 8.60.

Q: With `COc1ccc(S(=O)(=O)Nc2ccc(Cl)c(Cl)c2)cc1N1CCNCC1` as the compound, how does the pKi [1] read?
A: Its pKi is 8.60.

Q: With `COc1ccc(S(=O)(=O)Nc2cccc(Br)c2)cc1N1CCNCC1` as the compound, how does the pKi [1] read?
A: The pKi was 8.90.

Q: With `COc1ccc(S(=O)(=O)Nc2cc(Br)ccc2Br)cc1N1CCNCC1` as the compound, how does the pKi [3] read?
A: Its pKi is less than 5.30.

Q: What about the pKi [4] of the same compound?
A: The pKi was less than 5.80.

Q: What about the pKi [5] of the same compound?
A: The pKi was less than 5.00.

Q: What about the pKi [6] of the same compound?
A: The pKi was less than 5.00.

Q: What about the pKi [7] of the same compound?
A: The pKi was less than 5.00.

Q: What about the pKi [8] of the same compound?
A: The pKi was less than 5.30.

Q: And the pKi [9]?
A: Its pKi is less than 5.50.

Q: And the pKi [10]?
A: The pKi was 5.50.

Q: What about the pKi [1] of the same compound?
A: Its pKi is 9.00.

Q: And the Distribution ratio (Rattus norvegicus)?
A: The Distribution ratio was 0.38.

Q: And the bioavailability [11]?
A: Its bioavailability is 20%.

Q: And the clearance [2]?
A: Its clearance is 43 mL/min/kg.

Q: What about the pKi [12] of the same compound?
A: The pKi was less than 5.70.

Q: What about the pKi (D(3) dopamine receptor) of the same compound?
A: Its pKi is less than 5.30.

Q: What about the pKi (D(2) dopamine receptor) of the same compound?
A: Its pKi is less than 5.00.

Q: And the pKi [13]?
A: Its pKi is less than 5.50.

Q: With `COc1ccc(S(=O)(=O)N2CCc3ccc(I)cc32)cc1N1CCNCC1` as the compound, how does the pKi [3] read?
A: Its pKi is 5.90.

Q: What about the pKi [4] of the same compound?
A: Its pKi is 6.70.

Q: And the pKi [5]?
A: The pKi was less than 5.00.

Q: What about the pKi [6] of the same compound?
A: Its pKi is less than 5.40.

Q: What about the pKi [7] of the same compound?
A: Its pKi is less than 5.10.

Q: What about the pKi [8] of the same compound?
A: Its pKi is 6.20.

Q: And the pKi [9]?
A: Its pKi is 6.20.

Q: And the pKi [10]?
A: The pKi was 5.40.

Q: What about the pKi [14] of the same compound?
A: Its pKi is 9.50.

Q: What about the pKi [1] of the same compound?
A: Its pKi is 9.50.

Q: What about the pKi [12] of the same compound?
A: Its pKi is 6.00.

Q: What about the pKi (D(3) dopamine receptor) of the same compound?
A: The pKi was 6.00.

Q: And the pKi (D(2) dopamine receptor)?
A: The pKi was 5.60.

Q: What about the pKi [13] of the same compound?
A: Its pKi is 6.30.

Q: With `COc1ccc(S(=O)(=O)Nc2ccc(I)cc2)cc1N1CCNCC1` as the compound, how does the pKi [1] read?
A: The pKi was 8.70.

Q: For `COc1ccc(NS(=O)(=O)c2sc3ccc(Cl)cc3c2C)cc1N1CCNCC1`, which clearance [2] is on record?
A: Its clearance is 8 mL/min/kg.

Q: And the bioavailability [15]?
A: The bioavailability was 82%.

Q: With `COc1ccc(S(=O)(=O)Nc2ccc(C)cc2Br)cc1N1CCNCC1` as the compound, how does the pKi [1] read?
A: The pKi was 8.10.

Q: Which clearance [2] does the source give for `COc1ccc(S(=O)(=O)N2CCc3cccc(Cl)c3C2)cc1N1CCNCC1` here?
A: Its clearance is 83 mL/min/kg.
